Results taken from ChEMBL document CHEMBL4689842, “EUbOPEN Chemogenomics Library wave 1” (2021).

Tested on: Fibroblast
Test: Multiplex assay against human fibroblast
Type: toxicity, cell-based
Summary of the method: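 Imaging took place on a CQ1 microscope at 37°C and 5% CO2 once compound had been added to live cells stained at seeding with Hoechst33342, BioTracker Green Microtubule Cytoskeleton Dye, MitoTracker Red and Annexin V Alexa Fluor 680. CellPathfinder machine-learning gating classed cells as Hoechst high-intensity objects or normal cells, classed normal cells as having healthy, pyknosed or fragmented nuclei, and classed pyknosed cells as mitotic or apoptotic. Tubulin, mitochondrial-mass and membrane-permeability phenotypes are per cents of the healthy-nucleus cells.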

[1] = 12 h, 1 µM, compound concentration 1 uM, replicate 1
[2] = 12 h, 1 µM, compound concentration 1 uM, replicate 2
[3] = 12 h, 10 µM, compound concentration 10 uM, replicate 1
[4] = 12 h, 10 µM, compound concentration 10 uM, replicate 2
[5] = 24 h, 1 µM, compound concentration 1 uM, replicate 1
[6] = 24 h, 1 µM, compound concentration 1 uM, replicate 2
[7] = 24 h, 10 µM, compound concentration 10 uM, replicate 1
[8] = 24 h, 10 µM, compound concentration 10 uM, replicate 2

Structure (SMILES): CCN1CCN(c2ccc(Nc3cc(N(C)C(=O)Nc4c(Cl)c(OC)cc(OC)c4Cl)ncn3)cc2)CC1 [INFIGRATINIB]
- Population Apoptotic (%) [1]: 55%
- Population Fragmented Nuclei (%) [1]: 28%
- Population Healthy Nuclei (%) [1]: 43%
- Population Hoechst High Intensity Objects (%) [1]: 24%
- Population Membrane Permeable-Phenotype (%) [1]: 2%
- Population Mitochondria Different-Phenotype (%) [1]: 12%
- Population Mitotic Cells (%) [1]: 44%
- Population Normal (%) [1]: 75%
- Population Pyknosed Nuclei (%) [1]: 27%
- Population Tubulin-Different-Phenotype (%) [1]: 23%
- Total Cell Count [1]: 322
- Population Apoptotic (%) [2]: 77%
- Population Fragmented Nuclei (%) [2]: 63%
- Population Healthy Nuclei (%) [2]: 20%
- Population Hoechst High Intensity Objects (%) [2]: 38%
- Population Membrane Permeable-Phenotype (%) [2]: 18%
- Population Mitochondria Different-Phenotype (%) [2]: 27%
- Population Mitotic Cells (%) [2]: 22%
- Population Normal (%) [2]: 61%
- Population Pyknosed Nuclei (%) [2]: 16%
- Population Tubulin-Different-Phenotype (%) [2]: 45%
- Total Cell Count [2]: 89
- Population Apoptotic (%) [3]: 61%
- Population Fragmented Nuclei (%) [3]: 31%
- Population Healthy Nuclei (%) [3]: 55%
- Population Hoechst High Intensity Objects (%) [3]: 13%
- Population Membrane Permeable-Phenotype (%) [3]: 5%
- Population Mitotic Cells (%) [3]: 38%
- Population Normal (%) [3]: 86%
- Population Tubulin-Different-Phenotype (%) [3]: 3%
- Total Cell Count [3]: 195
- Population Apoptotic (%) [4]: 75%
- Population Fragmented Nuclei (%) [4]: 60%
- Population Healthy Nuclei (%) [4]: 26%
- Population Hoechst High Intensity Objects (%) [4]: 34%
- Population Membrane Permeable-Phenotype (%) [4]: 17%
- Population Mitochondria Different-Phenotype (%) [4]: 5%
- Population Mitotic Cells (%) [4]: 25%
- Population Normal (%) [4]: 65%
- Population Pyknosed Nuclei (%) [4]: 12%
- Population Tubulin-Different-Phenotype (%) [4]: 11%
- Total Cell Count [4]: 98
- Population Apoptotic (%) [5]: 60%
- Population Fragmented Nuclei (%) [5]: 15%
- Population Healthy Nuclei (%) [5]: 44%
- Population Hoechst High Intensity Objects (%) [5]: 36%
- Population Membrane Permeable-Phenotype (%) [5]: 4%
- Population Mitochondria Different-Phenotype (%) [5]: 29%
- Population Mitotic Cells (%) [5]: 40%
- Population Normal (%) [5]: 63%
- Population Pyknosed Nuclei (%) [5]: 39%
- Population Tubulin-Different-Phenotype (%) [5]: 40%
- Total Cell Count [5]: 259
- Population Apoptotic (%) [6]: 66%
- Population Fragmented Nuclei (%) [6]: 60%
- Population Healthy Nuclei (%) [6]: 27%
- Population Hoechst High Intensity Objects (%) [6]: 46%
- Population Membrane Permeable-Phenotype (%) [6]: 0%
- Population Mitochondria Different-Phenotype (%) [6]: 23%
- Population Mitotic Cells (%) [6]: 33%
- Population Normal (%) [6]: 53%
- Population Pyknosed Nuclei (%) [6]: 12%
- Population Tubulin-Different-Phenotype (%) [6]: 38%
- Total Cell Count [6]: 90
- Population Apoptotic (%) [7]: 68%
- Population Fragmented Nuclei (%) [7]: 26%
- Population Healthy Nuclei (%) [7]: 61%
- Population Hoechst High Intensity Objects (%) [7]: 15%
- Population Mitochondria Different-Phenotype (%) [7]: 3%
- Population Mitotic Cells (%) [7]: 31%
- Population Normal (%) [7]: 84%
- Population Pyknosed Nuclei (%) [7]: 11%
- Population Tubulin-Different-Phenotype (%) [7]: 3%
- Total Cell Count [7]: 191
- Population Apoptotic (%) [8]: 100%
- Population Fragmented Nuclei (%) [8]: 56%
- Population Healthy Nuclei (%) [8]: 32%
- Population Hoechst High Intensity Objects (%) [8]: 34%
- Population Membrane Permeable-Phenotype (%) [8]: 9%
- Population Mitochondria Different-Phenotype (%) [8]: 9%
- Population Mitotic Cells (%) [8]: 0%
- Population Normal (%) [8]: 65%
- Population Pyknosed Nuclei (%) [8]: 10%
- Population Tubulin-Different-Phenotype (%) [8]: 9%
- Total Cell Count [8]: 99
